From ChEMBL document CHEMBL4689842, “EUbOPEN Chemogenomics Library wave 1” (2021)
Several values for one entry are separate records, joined by “and”; a condition that tells them apart may be missing. Equal values may be shown once.

Test system: HEK-293T
Assay: Multiplex assay against HEK293T;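 as to Population Tubulin-Different-Phenotype (%): share of the cells with healthy nuclei that show this phenotype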
Type: toxicity, cell-based
Details: human
How it was run: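 With compound added, live cells were imaged on a CQ1 microscope at 37°C and 5% CO2; staining with Hoechst33342, BioTracker Green Microtubule Cytoskeleton Dye, MitoTracker Red and Annexin V Alexa Fluor 680 had been done at seeding. The CellPathfinder machine-learning gating scheme split cells into Hoechst high-intensity objects or normal cells, normal cells into healthy, pyknosed or fragmented nuclei, and pyknosed cells into mitotic or apoptotic. The tubulin, mitochondrial-mass and membrane-permeability phenotypes are per cents of healthy-nucleus cells.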

[1] = 12 h, 1 µM, compound concentration 1 uM, replicate 1
[2] = 12 h, 1 µM, compound concentration 1 uM, replicate 2
[3] = 12 h, 10 µM, compound concentration 10 uM, replicate 1
[4] = 12 h, 10 µM, compound concentration 10 uM, replicate 2
[5] = 24 h, 1 µM, compound concentration 1 uM, replicate 1
[6] = 24 h, 1 µM, compound concentration 1 uM, replicate 2
[7] = 24 h, 10 µM, compound concentration 10 uM, replicate 1
[8] = 24 h, 10 µM, compound concentration 10 uM, replicate 2

## C=CC(=O)Nc1cccc(Oc2nc(Nc3ccc(N4CCN(C)CC4)cc3OC)ncc2Cl)c1
[1]
  Population Apoptotic (%): 22%
  Population Fragmented Nuclei (%): 21%
  Population Healthy Nuclei (%): 27%
  Population Hoechst High Intensity Objects (%): 18%
  Population Membrane Permeable-Phenotype (%): 13%
  Population Mitochondria Different-Phenotype (%): 25%
  Population Mitotic Cells (%): 77%
  Population Normal (%): 81%
  Population Pyknosed Nuclei (%): 50%
  Population Tubulin-Different-Phenotype (%): 77%
  Total Cell Count: 425
[2]
  Population Apoptotic (%): 11%
  Population Fragmented Nuclei (%): 4%
  Population Healthy Nuclei (%): 70%
  Population Hoechst High Intensity Objects (%): 7%
  Population Membrane Permeable-Phenotype (%): 11%
  Population Mitochondria Different-Phenotype (%): 54%
  Population Mitotic Cells (%): 88%
  Population Normal (%): 92%
  Population Pyknosed Nuclei (%): 25%
  Population Tubulin-Different-Phenotype (%): 98%
  Total Cell Count: 1025
[3]
  Population Apoptotic (%): 16%
  Population Fragmented Nuclei (%): 10%
  Population Healthy Nuclei (%): 70%
  Population Hoechst High Intensity Objects (%): 12%
  Population Membrane Permeable-Phenotype (%): 3%
  Population Mitochondria Different-Phenotype (%): 8%
  Population Mitotic Cells (%): 83%
  Population Normal (%): 87%
  Population Pyknosed Nuclei (%): 18%
  Population Tubulin-Different-Phenotype (%): 18%
  Total Cell Count: 722
[4]
  Population Apoptotic (%): 8%
  Population Fragmented Nuclei (%): 7%
  Population Healthy Nuclei (%): 86%
  Population Hoechst High Intensity Objects (%): 3%
  Population Membrane Permeable-Phenotype (%): 4%
  Population Mitochondria Different-Phenotype (%): 15%
  Population Mitotic Cells (%): 91%
  Population Normal (%): 96%
  Population Pyknosed Nuclei (%): 6%
  Population Tubulin-Different-Phenotype (%): 16%
  Total Cell Count: 1384
[5]
  Population Apoptotic (%): 36%
  Population Fragmented Nuclei (%): 23%
  Population Healthy Nuclei (%): 33%
  Population Hoechst High Intensity Objects (%): 16%
  Population Membrane Permeable-Phenotype (%): 10%
  Population Mitochondria Different-Phenotype (%): 49%
  Population Mitotic Cells (%): 63%
  Population Normal (%): 83%
  Population Pyknosed Nuclei (%): 43%
  Population Tubulin-Different-Phenotype (%): 78%
  Total Cell Count: 379
[6]
  Population Apoptotic (%): 13%
  Population Fragmented Nuclei (%): 8%
  Population Healthy Nuclei (%): 76%
  Population Hoechst High Intensity Objects (%): 7%
  Population Mitochondria Different-Phenotype (%): 36%
  Population Mitotic Cells (%): 86%
  Population Normal (%): 92%
  Population Pyknosed Nuclei (%): 14%
  Population Tubulin-Different-Phenotype (%): 89%
  Total Cell Count: 1188
[7]
  Population Apoptotic (%): 8%
  Population Fragmented Nuclei (%): 11%
  Population Healthy Nuclei (%): 79%
  Population Hoechst High Intensity Objects (%): 8%
  Population Membrane Permeable-Phenotype (%): 11%
  Population Mitochondria Different-Phenotype (%): 5%
  Population Mitotic Cells (%): 92%
  Population Normal (%): 91%
  Population Pyknosed Nuclei (%): 8%
  Population Tubulin-Different-Phenotype (%): 23%
  Total Cell Count: 923
[8]
  Population Apoptotic (%): 2%
  Population Fragmented Nuclei (%): 18%
  Population Healthy Nuclei (%): 78%
  Population Hoechst High Intensity Objects (%): 2%
  Population Membrane Permeable-Phenotype (%): 7%
  Population Mitochondria Different-Phenotype (%): 2%
  Population Mitotic Cells (%): 97%
  Population Normal (%): 97%
  Population Pyknosed Nuclei (%): 3%
  Population Tubulin-Different-Phenotype (%): 12%
  Total Cell Count: 2281

## CNC(=O)Nc1ccc2c(c1)[C@@]1(CC2)OC(=O)N(CC(=O)N(Cc2ccc(F)cc2)[C@@H](C)C(F)(F)F)C1=O [A-486]
[1]
  Population Apoptotic (%): 25%
  Population Fragmented Nuclei (%): 17%
  Population Healthy Nuclei (%): 47%
  Population Hoechst High Intensity Objects (%): 15%
  Population Membrane Permeable-Phenotype (%): 17%
  Population Mitochondria Different-Phenotype (%): 15%
  Population Mitotic Cells (%): 74%
  Population Normal (%): 84%
  Population Pyknosed Nuclei (%): 35%
  Population Tubulin-Different-Phenotype (%): 48%
  Total Cell Count: 632
[2]
  Population Apoptotic (%): 12%
  Population Fragmented Nuclei (%): 4%
  Population Healthy Nuclei (%): 82%
  Population Hoechst High Intensity Objects (%): 2%
  Population Membrane Permeable-Phenotype (%): 29%
  Population Mitochondria Different-Phenotype (%): 21%
  Population Mitotic Cells (%): 87%
  Population Normal (%): 97%
  Population Pyknosed Nuclei (%): 13%
  Population Tubulin-Different-Phenotype (%): 88%
  Total Cell Count: 1325
[3]
  Population Apoptotic (%): 14%
  Population Fragmented Nuclei (%): 20%
  Population Healthy Nuclei (%): 57%
  Population Hoechst High Intensity Objects (%): 17%
  Population Membrane Permeable-Phenotype (%): 7%
  Population Mitochondria Different-Phenotype (%): 6%
  Population Mitotic Cells (%): 85%
  Population Normal (%): 82%
  Population Pyknosed Nuclei (%): 22%
  Population Tubulin-Different-Phenotype (%): 4%
  Total Cell Count: 510
[4]
  Population Apoptotic (%): 5%
  Population Fragmented Nuclei (%): 9%
  Population Healthy Nuclei (%): 85%
  Population Hoechst High Intensity Objects (%): 1%
  Population Membrane Permeable-Phenotype (%): 2%
  Population Mitochondria Different-Phenotype (%): 8%
  Population Mitotic Cells (%): 95%
  Population Normal (%): 98%
  Population Pyknosed Nuclei (%): 4%
  Population Tubulin-Different-Phenotype (%): 13%
  Total Cell Count: 1787
[5]
  Population Apoptotic (%): 24%
  Population Fragmented Nuclei (%): 12%
  Population Healthy Nuclei (%): 73%
  Population Hoechst High Intensity Objects (%): 10%
  Population Membrane Permeable-Phenotype (%): 25%
  Population Mitochondria Different-Phenotype (%): 11%
  Population Mitotic Cells (%): 75%
  Population Normal (%): 89%
  Population Pyknosed Nuclei (%): 14%
  Population Tubulin-Different-Phenotype (%): 67%
  Total Cell Count: 669
[6]
  Population Apoptotic (%): 6%
  Population Fragmented Nuclei (%): 14%
  Population Healthy Nuclei (%): 79%
  Population Hoechst High Intensity Objects (%): 3%
  Population Membrane Permeable-Phenotype (%): 36%
  Population Mitochondria Different-Phenotype (%): 10%
  Population Mitotic Cells (%): 93%
  Population Normal (%): 96%
  Population Pyknosed Nuclei (%): 5%
  Population Tubulin-Different-Phenotype (%): 89%
  Total Cell Count: 1891
[7]
  Population Apoptotic (%): 33%
  Population Fragmented Nuclei (%): 15%
  Population Healthy Nuclei (%): 75%
  Population Hoechst High Intensity Objects (%): 9%
  Population Membrane Permeable-Phenotype (%): 8%
  Population Mitochondria Different-Phenotype (%): 4%
  Population Mitotic Cells (%): 66%
  Population Normal (%): 90%
  Population Pyknosed Nuclei (%): 9%
  Population Tubulin-Different-Phenotype (%): 10%
  Total Cell Count: 551
[8]
  Population Apoptotic (%): 7%
  Population Fragmented Nuclei (%): 25%
  Population Healthy Nuclei (%): 72%
  Population Hoechst High Intensity Objects (%): 2%
  Population Membrane Permeable-Phenotype (%): 7%
  Population Mitochondria Different-Phenotype (%): 2%
  Population Mitotic Cells (%): 92%
  Population Normal (%): 97%
  Population Pyknosed Nuclei (%): 1%
  Population Tubulin-Different-Phenotype (%): 13%
  Total Cell Count: 3041

## CNCc1ccccc1-c1csc([C@@H](C)Nc2nc(C)nc3cc(OC)c(OC)cc23)c1 [BAY-293]
[3]
  Population Apoptotic (%): 19% and 47%
  Population Fragmented Nuclei (%): 20% and 21%
  Population Healthy Nuclei (%): 45% and 17%
  Population Hoechst High Intensity Objects (%): 16% and 22%
  Population Membrane Permeable-Phenotype (%): 29% and 15%
  Population Mitochondria Different-Phenotype (%): 18% and 54%
  Population Mitotic Cells (%): 80% and 52%
  Population Normal (%): 83% and 77%
  Population Pyknosed Nuclei (%): 34% and 61%
  Population Tubulin-Different-Phenotype (%): 80% and 65%
  Total Cell Count: 581 and 619
[4]
  Population Fragmented Nuclei (%): 5% and 2%
  Population Healthy Nuclei (%): 80% and 57%
  Population Hoechst High Intensity Objects (%): 3% and 9%
  Population Membrane Permeable-Phenotype (%): 7%
  Population Mitotic Cells (%): 91% and 65%
  Population Normal (%): 96% and 90%
  Population Pyknosed Nuclei (%): 14% and 40%
  Population Tubulin-Different-Phenotype (%): 95% and 92%
  Total Cell Count: 1447 and 918
[7]
  Population Apoptotic (%): 55% and 23%
  Population Fragmented Nuclei (%): 28% and 17%
  Population Hoechst High Intensity Objects (%): 25% and 13%
  Population Membrane Permeable-Phenotype (%): 17% and 36%
  Population Mitochondria Different-Phenotype (%): 45% and 16%
  Population Mitotic Cells (%): 44% and 76%
  Population Normal (%): 74% and 86%
  Population Tubulin-Different-Phenotype (%): 59% and 89%
  Total Cell Count: 668 and 627
[8]
  Population Fragmented Nuclei (%): 5% and 15%
  Population Healthy Nuclei (%): 46% and 79%
  Population Mitotic Cells (%): 53% and 94%
  Population Normal (%): 89% and 96%
  Population Tubulin-Different-Phenotype (%): 73% and 82%
  Total Cell Count: 918 and 2344
